Experiments:
Canis familiaris [1] = assay: Inhibition of gastric acid secretion at 40 mg/kg oral administration to dogs; format: functional; conditions: Canis lupus familiaris, Stomach
How it was run: (§1)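 Unanesthetized female beagle dogs with chronic gastric fistula; compound in 50 mL aqueous 1% methylcellulose delivered into stomach via fistula cannula 60 min before gastrin tetrapeptide (64 μg/kg sc, maximal secretory dose). Gastric output drained by gravity over three 30-min periods; acid concentration by titration to pH 7 with 0.01 N NaOH; percent decrease in acid concentration versus placebo trial in same animal; dose as base weight.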

Canis familiaris [2] = assay: Inhibition of gastric acid secretion at 20 mg/kg oral administration to dogs; format: functional; conditions: Canis lupus familiaris, Stomach; how it was run: as §1
Canis familiaris [3] = assay: Inhibition of gastric acid secretion at 10 mg/kg oral administration to dogs; format: functional; conditions: Canis lupus familiaris, Stomach; how it was run: as §1
Canis familiaris [4] = assay: Inhibition of gastric acid secretion at 40 mg/kg oral administration to dogs; Compound is CNS (central nervous system) effective; format: functional, organism-based; parameters: dose 40 mg/kg; conditions: Canis lupus familiaris, Stomach; how it was run: as §1
Canis familiaris [5] = assay: Acid concentration of gastrin tetrapeptide stimulated inhibition of gastric secretion when administered perorally in dogs; format: functional; conditions: Canis lupus familiaris, Stomach, po
How it was run: (§2)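 Unanesthetized female beagle dogs with chronic gastric fistula; compound in 50 mL 1% aqueous methylcellulose given into stomach via fistula cannula 60 min before stimulant (gastrin tetrapeptide 64 μg/kg sc, or histamine dihydrochloride 64 μg base/kg sc). Output drained by gravity, three 30-min periods; volume measured, acid concentration titrated to pH 7 with 0.01 N NaOH, output = volume × concentration. Percent change vs placebo trial in same dog.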

Canis familiaris [6] = assay: Acid concentration of histamine stimulated inhibition of gastric secretion when administered perorally in dogs; format: functional; conditions: Canis lupus familiaris, Stomach, po; how it was run: as §2
Canis familiaris [7] = assay: Acid output of gastrin tetrapeptide stimulated inhibition of gastric secretion when administered perorally in dogs; format: functional; conditions: Canis lupus familiaris, Stomach, po; how it was run: as §2
Canis familiaris [8] = assay: Acid output of histamine stimulated inhibition of gastric secretion when administered perorally in dogs; format: functional; conditions: Canis lupus familiaris, Stomach, po; how it was run: as §2
Canis familiaris [9] = assay: Volume of gastrin tetrapeptide stimulated inhibition of gastric secretion when administered perorally in dogs; format: functional; conditions: Canis lupus familiaris, Stomach, po; how it was run: as §2
Canis familiaris [10] = assay: Volume of histamine stimulated inhibition of gastric secretion when administered perorally in dogs; format: functional; conditions: Canis lupus familiaris, Stomach, po; how it was run: as §2

Row | Structure (SMILES) | inhibition in vivo at 40 mg/kg (Canis familiaris [1]) [%] | inhibition in vivo at 20 mg/kg (Canis familiaris [2]) [%] | inhibition in vivo at 10 mg/kg (Canis familiaris [3]) [%] | further results
1 | CCCN(CCC)CCN(C(=O)N(C)C)c1cc(C)cc(C)n1 | 93 | 22 | – | –
2 | CC(C)N(CCN(C(=O)N(C)C)c1ccc(Cl)cn1)C(C)C | – | 63 | 44 | –
3 | Cc1cc(N(CCN(C(C)C)C(C)C)C(=O)N(C)C)nc(C)c1Cl | – | 95 | 62 | –
4 | Cc1ccnc(N(CCN(C(C)C)C(C)C)C(=O)N(C)C)c1 | – | 95 | 79 | –
5 | Cc1cc(Cl)nc(N(CCN(C(C)C)C(C)C)C(=O)N(C)C)c1 | – | 71 | 52 | –
6 | Cc1cc(C)nc(N(CCNC(C)C)C(=O)N(C)C)c1 | 42 | 33 | – | –
7 | Cc1cccc(N(CCN(C(C)C)C(C)C)C(=O)N(C)C)n1 | – | 87 | 54 | –
8 | CNC(=O)N(CCN(C(C)C)C(C)C)c1cc(C)cc(C)n1 | – | 44 | – | inhibition (Canis familiaris [4]): CNS effect
9 | CN/C(=N\CCSCc1nc[nH]c1C)NC#N [CIMETIDINE] | – | – | – | ED50 (Canis familiaris [5]): 6.4 mg/kg; ED50 (Canis familiaris [6]): 5 mg/kg; ED50 (Canis familiaris [7]): 3.6 mg/kg; ED50 (Canis familiaris [8]): 2.6 mg/kg; ED50 (Canis familiaris [9]): 3.9 mg/kg; ED50 (Canis familiaris [10]): 3.5 mg/kg
10 | Cc1cc(C)nc(N(CCN(C)C)C(=O)N(C)C)c1 | 58 | 58 | 14 | –
11 | Cc1cc(C)nc(N(CCCN(C(C)C)C(C)C)C(=O)N(C)C)c1 | 35 | 0 | – | –
12 | CNCCN(C(=O)N(C)C)c1cc(C)cc(C)n1 | 20 | – | – | –
13 | Cc1cc(C)nc(N(CCN(C(C)C)C(C)C)C(=O)N(C)C)c1.Cl | – | 100 | 70 | ED50 (Canis familiaris [5]): 6.8 mg/kg; ED50 (Canis familiaris [6]): 9.6 mg/kg; ED50 (Canis familiaris [7]): 3.3 mg/kg; ED50 (Canis familiaris [8]): 5.1 mg/kg; ED50 (Canis familiaris [9]): 3.8 mg/kg; ED50 (Canis familiaris [10]): 12.6 mg/kg
14 | Cc1cc(C)nc(N(CCN(C(C)C)C(C)C)C(N)=O)c1 | – | 18 | – | inhibition (Canis familiaris [4]): CNS effect
15 | Cc1cc(C)nc(N(CCCCN(C(C)C)C(C)C)C(=O)N(C)C)c1 | 3 | 5 | – | –
16 | Cc1ccc(N(CCN(C(C)C)C(C)C)C(=O)N(C)C)nc1 | 33 | 19 | – | –
17 | CC(C)N(CCN(C(=O)N(C)C)c1ccccn1)C(C)C | 82 | 17 | – | –
18 | COc1ccnc(N(CCN(C(C)C)C(C)C)C(=O)N(C)C)c1 | – | 84 | 64 | –
19 | CC(C)N(CCN(C(=O)N(C)C)c1cccc(Cl)n1)C(C)C | – | 78 | – | –
